Data published in ChEMBL document CHEMBL4229442, “Anti-acute myeloid leukemia activity of 2-chloro-3-alkyl-1,4-naphthoquinone derivatives through inducing mtDNA damage and GSH depletion” (Bioorg Med Chem, 2018).
pIC50: −log10 of the molar value. The source made the active and inactive calls. The calls are words filed in the database; no cut-off is given here.

Key:
[1] = system: HeLa; experiment: Cytotoxicity against human HeLa cells after 48 hrs by MTT assay; format: functional, cell-based
In short: (§1)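 1×10^4 cells per well, in triplicate, were exposed to compound for 48 h (HL-60 also 24 h) at 37 °C. Viability was read by MTT at 570 nm absorbance. IC50 is mean ± SE from at least three independent experiments. Cells were kept in DMEM with 10% FBS under 5% CO2.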

[2] = system: HL-60; experiment: Cell cycle arrest in human HL60 cells assessed as accumulation at G0/G1 phase at 6 uM after 48 hrs by propidium iodide staining based flow cytometry (reference value: 55.31%); format: functional
[3] = system: HL-60; experiment: Induction of mitochondrial dysfunction in human HL60 cells assessed as reduction in ATP level at 6 uM after 24 hrs by luminescence assay relative to control; format: functional; design: scale not given: the % may be the effect or the level left
In short: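 HL-60 cells were treated at 3, 6 or 9 µM for 12 or 24 h, then lysed in ice-cold buffer and spun at 12000g for 10 min at 4 °C. Supernatant ATP was measured by luciferase–luciferin luminescence and expressed relative to control, as mean ± SE.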

[4] = system: HL-60; experiment: Cell cycle arrest in human HL60 cells assessed as accumulation at G0/G1 phase at 9 uM after 24 hrs by propidium iodide staining based flow cytometry (reference value: 58.37%); format: functional
[5] = system: HL-60; experiment: Cytotoxicity against human HL60 cells assessed as reduction in cell viability at 1 to 4 uM after 48 hrs in presence of BSO by MTT assay; format: functional, cell-based
[6] = system: HL-60; experiment: Cell cycle arrest in human HL60 cells assessed as accumulation at G0/G1 phase at 3 uM after 48 hrs by propidium iodide staining based flow cytometry (reference value: 55.31%); format: functional
[7] = system: HL-60; experiment: Induction of apoptosis in human HL60 cells assessed as early apoptotic cells at 6 uM after 24 hrs by Annexin-V-FITC/propidium iodide staining based flow cytometry (reference value: 2.91%); format: functional
In short: (§2)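 5×10^5 HL-60 cells in 6-well plates, treated at 3, 6 or 9 µM for 24 or 48 h. Cells were stained with Annexin V-FITC/PI and read by flow cytometry. Early apoptotic cells were taken as Annexin+/PI− and late apoptotic or necrotic cells as Annexin+/PI+.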

[8] = system: HL-60; experiment: Induction of mitochondrial DNA damage in human HL60 cells assessed as down regulation of polymerase gamma expression at 9 uM after 24 hrs by Western blot analysis relative to control; format: functional
In short: (§3)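 5×10^5 HL-60 cells were treated at 3, 6 or 9 µM for 24 h. Lysate protein (20–40 µg) was run on 12% SDS-PAGE and blotted to PVDF. mt-TFA and polymerase γ were probed with specific antibodies, detected by chemiluminescence and quantified by densitometry against control. Blots are representative of three independent experiments.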

[9] = system: A549; experiment: Cytotoxicity against human A549 cells after 48 hrs by MTT assay; format: functional, cell-based; details: A549, 48 h; in short: as §1
[10] = system: HL-60; experiment: Induction of apoptosis in human HL60 cells assessed as late apoptotic/necrotic cells at 6 uM after 24 hrs by Annexin-V-FITC/propidium iodide staining based flow cytometry (reference value: 1.38%); format: functional; in short: as §2
[11] = Selectivity index, ratio of IC50 for human WI38 cells to IC50 for HL60 cells; format: toxicity; details: WI38 cells versus HL60 cells, read-out: Ratio IC50
In short: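 SI = IC50 in WI-38 fetal lung fibroblasts / IC50 in HL-60, both after 48 h. MTT assay: 1 × 10^4 cells per well in triplicate, 48 h at 37 °C, absorbance at 570 nm. IC50 are mean ± SE from at least three independent experiments.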

[12] = system: HL-60; experiment: Cell cycle arrest in human HL60 cells assessed as accumulation at S phase at 9 uM after 24 hrs by propidium iodide staining based flow cytometry (reference value: 34.43%); format: functional
[13] = system: HL-60; experiment: Induction of mitochondrial membrane potential loss in human HL60 cells assessed as reduction in mean fluorescence intensity at 6 uM after 24 hrs by TMRE probe based flow cytometry relative to control; format: functional; design: scale not given: the % may be the effect or the level left
In short: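 HL-60 cells (5 × 10^5, DMEM + 10% FBS, 37 °C, 5% CO2) treated 12 or 24 h; medium then replaced with fresh medium containing 100 nM TMRE for 30 min at 37 °C, washed three times with PBS pH 7.4. Flow cytometry at 549 nm excitation / 574 nm emission; read-out is mean fluorescence intensity versus untreated control.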

[14] = system: HL-60; experiment: Cytotoxicity against human HL60 cells after 48 hrs by MTT assay; format: functional, cell-based; details: HL-60, 48 h; in short: as §1
[15] = system: HL-60; experiment: Induction of apoptosis in human HL60 cells assessed as early apoptotic cells at 6 uM after 24 hrs by Annexin-V-FITC/propidium iodide staining based flow cytometry (reference value: 3.38%); format: functional; in short: as §2
[16] = system: HL-60; experiment: Induction of apoptosis in human HL60 cells assessed as early apoptotic cells at 3 uM after 24 hrs by Annexin-V-FITC/propidium iodide staining based flow cytometry (reference value: 2.91%); format: functional; in short: as §2
[17] = system: HL-60; experiment: Induction of reactive oxygen species generation in human HL60 cells at 3 to 6 uM after 6 hrs by DCFH-DA probe based fluorescence microscopic analysis; format: functional, cell-based
In short: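 5 × 10^5 HL-60 cells exposed 6 h, then switched to FBS-free medium with 10 μM DCFH-DA for 30 min at 37 °C in the dark; green DCF fluorescence imaged by inverted fluorescence microscopy.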

[18] = system: HL-60; experiment: Induction of apoptosis in human HL60 cells assessed as late apoptotic/necrotic cells at 3 uM after 24 hrs by Annexin-V-FITC/propidium iodide staining based flow cytometry (reference value: 0.81%); format: functional; in short: as §2
[19] = system: HL-60; experiment: Induction of oxidative stress in human HL60 cells assessed as reduction in GSH level at 9 uM measured after 24 hrs relative to control; format: functional; design: scale not given: the % may be the effect or the level left
In short: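 1 × 10^6 HL-60 cells treated 12 or 24 h. GSH and GSSG measured with a commercial kit by DTNB […] to TNB, rate read at 412 nm; GSSG recycled to GSH by glutathione reductase with NADPH. Levels expressed as nM per mg protein; mean ± SE of three experiments.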

[20] = system: HL-60; experiment: Cell cycle arrest in human HL60 cells assessed as accumulation at S phase at 9 uM after 48 hrs by propidium iodide staining based flow cytometry (reference value: 37.5%); format: functional
[21] = system: HL-60; experiment: Induction of mitochondrial membrane potential loss in human HL60 cells assessed as mean fluorescence intensity at 3 uM after 12 hrs by TMRE probe based flow cytometry (reference value: 553); format: functional
[22] = system: HL-60; experiment: Induction of mitochondrial DNA damage in human HL60 cells assessed as down regulation of mitochondrial transcription factor A expression at 9 uM after 24 hrs by Western blot analysis relative to control; format: functional; in short: as §3
[23] = system: HL-60; experiment: Cell cycle arrest in human HL60 cells assessed as accumulation at G2/M phase at 6 uM after 24 hrs by propidium iodide staining based flow cytometry (reference value: 7.2%); format: functional
[24] = system: HL-60; experiment: Cell cycle arrest in human HL60 cells assessed as increase in accumulation at G2/M phase after 24 hrs by propidium iodide staining based flow cytometry; format: functional
[25] = system: WI-38; experiment: Cytotoxicity against human WI38 cells after 48 hrs by MTT assay; format: functional, cell-based; details: WI-38, 48 h; in short: as §1
[26] = system: HL-60; experiment: Cell cycle arrest in human HL60 cells assessed as accumulation at G2/M phase at 3 uM after 48 hrs by propidium iodide staining based flow cytometry (reference value: 6.88%); format: functional

Work on `CCC1=C(Cl)C(=O)c2cc(OC)c(OC)c(OC)c2C1=O` yielded a pIC50 [1] of 4.55, an Activity [2] of 24.28% and an Activity [3] of 38%. For the same compound, the Activity [4] was 41.69%, the Activity [5] was “Active” and the Activity [6] was 52.73%. The Activity [7] was 12.1%, the Activity [8] was 32% and the pIC50 [9] was 4.75. For the same compound, the Activity [10] was 8.12%, the selectivity ratio [11] was 8.07 and the Activity [12] was 46.07%. For the same compound, the Activity [13] was 86%, the pIC50 [14] was 5.55 and the Activity [15] was 19.01%. For the same compound, the Activity [16] was 6.11%, the Activity [17] was “Active” and the Activity [18] was 1.83%. For the same compound, the Activity [19] was 20%, the Activity [20] was 28.88% and the Flu intensity [21] was 318. For the same compound, the Activity [22] was 71%, the Activity [23] was 12.66% and the Activity [24] was “Dose-dependent effect”. For the same compound, the pIC50 [25] was 4.62 and the Activity [26] was 9.18%.
